According to ChEMBL document CHEMBL2417461, “Spectroscopic, computational modeling and cytotoxicity of a series of meso-phenyl and meso-thienyl-BODIPYs” (Bioorg Med Chem, 2013):

Key:
[1] = system: HEp-2; assay: Phototoxicity in human Hep2 cells incubated for 24 hrs followed by 1.5 J/cm'2 light irradiation for 20 mins measured after 24 hrs by Cell Titre Blue assay; format: functional, cell-based; settings: HEp-2, light or radiation study
Summary of the method: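 HEp2 cells given 3.125–200 μM compound for 24 h at 37 °C, then washed and refed. Irradiated on ice for 20 min with a 100 W halogen lamp through a 610 nm long-pass filter and a water IR filter, about 1.5 J/cm². After 24 h more, 20% Cell Titer Blue for 4 h, read at 570/615 nm. IC50 from dose–response curves.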

[2] = Ratio of IC50 for dark toxicity in human Hep2 cells to IC50 for phototoxicity in human Hep2 cells; format: cell-based; settings: HEp-2 cells, read-out: Ratio IC50
[3] = Cellular uptake in human Hep2 cell mitochondria at 10 uM after 24 hrs by micro plate reader analysis; format: ADME; settings: hep-2, 24 h
Summary of the method: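 HEp2 cells (DMEM:AMEM 50:50, 10% FBS) seeded 15,000/well, grown overnight, then given 10 μM compound in medium with 5% FBS for 0–24 h. Washed with PBS, lysed in 0.25% Triton X-100. Compound fluorescence read at 355/520 nm against standard curve, cell number by CyQuant at 485/520 nm. Uptake given per cell.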

[4] = Dark toxicity in human Hep2 cells after 24 hrs by Cell Titre Blue assay; format: cell-based; settings: HEp-2 cells
Summary of the method: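 HEp2 cells seeded 15,000/well. Compound at 12.5–400 μM (vehicle DMSO/Cremophor EL) for 24 h at 37 °C in the dark, five replicates per concentration. Washed, then 20% Cell Titer Blue for 4 h. Fluorescence read at 570/615 nm as % viable cells, IC50 taken from dose–response curves.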

[5] = Induction of singlet oxygen generation assessed as decrease in DPBF absorbance at 5 uM followed by 71 W light irradiation for 1 hr by spectrophotometry; format: physicochemical
Summary of the method: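 Compound at 5 μM with 50 μM DPBF in DMSO, 2 mL, irradiated 1 h with a 71 W source through a 500 nm long-pass filter. DPBF absorbance at 410 nm sampled every 15 min. Rate of absorbance decrease referenced to methylene blue at equal concentration.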

SMILES | IC50 [1] | selectivity ratio [2] | Drug uptake [3] | IC50 at 24 h [4] | Activity [5]
CC1=C(I)C(C)=[N+]2C1=C(c1ccc(Br)cc1)c1c(C)c(I)c(C)n1[B-]2(F)F | 28 µM | > 15 | Active | > 400 µM | –
CC1=CC(C)=[N+]2C1=C(c1cccs1)c1c(C)cc(C)n1[B-]2(F)F | > 100 µM | > 3 | – | > 300 µM | –
CC1=C(I)C(C)=[N+]2C1=C(c1ccc(-c3ccc(Br)s3)s1)c1c(C)c(I)c(C)n1[B-]2(F)F | 3.5 µM | 2.3 | Active | 8 µM | Active
COC(=O)c1ccc(C2=C3C(C)=C(I)C(C)=[N+]3[B-](F)(F)n3c(C)c(I)c(C)c32)cc1 | > 200 µM | > 2 | – | > 400 µM | –
CC1=CC(C)=[N+]2C1=C(c1ccc(-c3ccc(Br)s3)s1)c1c(C)cc(C)n1[B-]2(F)F | 82 µM | > 3.5 | – | > 300 µM | –
CC1=C(I)C(C)=[N+]2C1=C(c1cccs1)c1c(C)c(I)c(C)n1[B-]2(F)F | 14 µM | > 30 | Active | > 400 µM | Active
CC1=C(I)C(C)=[N+]2C1=C(c1ccc(Br)s1)c1c(C)c(I)c(C)n1[B-]2(F)F | > 200 µM | > 2 | – | > 400 µM | –
CC1=C(I)C(C)=[N+]2C1=C(c1c(F)c(F)c(F)c(F)c1F)c1c(C)c(I)c(C)n1[B-]2(F)F | > 200 µM | > 2 | – | > 400 µM | –
COc1cc(OC)cc(C2=C3C(C)=C(I)C(C)=[N+]3[B-](F)(F)n3c(C)c(I)c(C)c32)c1 | 4 µM | > 100 | Active | > 400 µM | Active
CC1=C(I)C(C)=[N+]2C1=C(c1ccccc1)c1c(C)c(I)c(C)n1[B-]2(F)F | 27 µM | > 15 | Active | > 400 µM | Active
COc1ccc(C2=C3C(C)=C(I)C(C)=[N+]3[B-](F)(F)n3c(C)c(I)c(C)c32)cc1OC | 7.5 µM | > 53 | Active | > 400 µM | Active
CC1=C(I)C(C)=[N+]2C1=C(c1cc(C(C)(C)C)cc(C(C)(C)C)c1)c1c(C)c(I)c(C)n1[B-]2(F)F | > 200 µM | > 2 | – | > 400 µM | –
COC(=O)c1ccc(C2=C3C(C)=CC(C)=[N+]3[B-](F)(F)n3c(C)cc(C)c32)cc1 | > 100 µM | > 4 | – | > 400 µM | –
CC1=C(I)C(C)=[N+]2C1=C(c1ccc(-c3cccs3)s1)c1c(C)c(I)c(C)n1[B-]2(F)F | > 200 µM | > 2 | – | > 400 µM | –
CC1=CC(C)=[N+]2C1=C(c1ccc(-c3cccs3)s1)c1c(C)cc(C)n1[B-]2(F)F | > 100 µM | > 4 | – | > 400 µM | –
